In assay [1] the target is T1, Autotaxin (Homo sapiens, UniProt Q13822). In words: Inhibition of human recombinant C-terminal FLAG-tagged autotaxin expressed in baculovirus-infected Sf9 cells assessed as FS-3 hydrolysis at 0.03 uM; values are per cent of control.
The target in assay [2] is T2, Ectonucleotide pyrophosphatase/phosphodiesterase family member 7 (Homo sapiens) (UniProt Q6UWV6).
T2 sequence (whole entry): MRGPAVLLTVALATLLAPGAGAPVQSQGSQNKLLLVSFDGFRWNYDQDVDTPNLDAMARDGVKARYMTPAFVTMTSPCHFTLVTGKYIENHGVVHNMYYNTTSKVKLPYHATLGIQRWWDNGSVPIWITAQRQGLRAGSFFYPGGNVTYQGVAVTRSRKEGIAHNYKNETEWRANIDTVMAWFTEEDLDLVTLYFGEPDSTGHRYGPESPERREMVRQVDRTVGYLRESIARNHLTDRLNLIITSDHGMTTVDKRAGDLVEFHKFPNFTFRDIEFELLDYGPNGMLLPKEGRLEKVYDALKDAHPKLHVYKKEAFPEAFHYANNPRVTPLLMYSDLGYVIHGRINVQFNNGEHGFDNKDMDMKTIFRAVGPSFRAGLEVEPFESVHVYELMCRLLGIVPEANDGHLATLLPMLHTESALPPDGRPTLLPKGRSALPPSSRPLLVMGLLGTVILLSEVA
In words: Inhibition of human recombinant C-terminal FLAG-tagged NPP7 expressed in baculovirus-infected Sf9 cells assessed as pNPPC hydrolysis at 10 uM relative to control. An outline of the steps: (§1)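 Purified Sf9-expressed FLAG-tagged enzyme 8.3 nM with inhibitor 10 μM final. NPP6: pNPPC 10 μM in 100 mM Tris-HCl, 500 mM NaCl, 0.05% Triton X-100, pH 9. NPP7: pNPPC 500 μM in 50 mM Tris HCl, 150 mM NaCl, 10 mM sodium taurocholate, pH 8. 37 °C, A405 every 2 min; percent activity vs vehicle at 1 h after no-enzyme subtraction; three wells.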

The target in assay [3] is T1, Autotaxin. In words: Inhibition of human recombinant C-terminal FLAG-tagged autotaxin expressed in baculovirus-infected Sf9 cells assessed as FS-3 hydrolysis at 10 uM; values are per cent of control.
In assay [4] the target is T1, Autotaxin. In words: Competitive inhibition of human recombinant C-terminal FLAG-tagged autotaxin expressed in baculovirus-infected Sf9 cells assessed as FS-3 hydrolysis by Michaelis-Menten method.
In assay [5] the target is T1, Autotaxin. In words: Inhibition of human recombinant C-terminal FLAG-tagged autotaxin expressed in baculovirus-infected Sf9 cells assessed as FS-3 hydrolysis at 0.3 uM; values are per cent of control.
Assay [6] concerns the target T1, Autotaxin. In words: Inhibition of human recombinant C-terminal FLAG-tagged autotaxin expressed in baculovirus-infected Sf9 cells assessed as FS-3 hydrolysis at 3 uM; values are per cent of control.
In assay [7] the target is T1, Autotaxin. In words: Inhibition of human recombinant C-terminal FLAG-tagged autotaxin expressed in baculovirus-infected Sf9 cells assessed as FS-3 hydrolysis at 1 uM; values are per cent of control.
The target in assay [8] is T1, Autotaxin. In words: Inhibition of human recombinant C-terminal FLAG-tagged autotaxin expressed in baculovirus-infected Sf9 cells assessed as FS-3 hydrolysis at 0.01 uM; values are per cent of control.
For assay [9], the target named is T1, Autotaxin. In words: Inhibition of human recombinant C-terminal FLAG-tagged autotaxin expressed in baculovirus-infected Sf9 cells assessed as FS-3 hydrolysis at 0.003 uM; values are per cent of control.
In assay [10] the target is T1, Autotaxin. In words: Inhibition of human recombinant C-terminal FLAG-tagged autotaxin expressed in baculovirus-infected Sf9 cells assessed as FS-3 hydrolysis at 10 uM relative to control. A digest of the protocol:
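Single-dose screen: inhibitor 10 μM final, purified recombinant human ATX 8.3 nM, FS-3 1 μM, fatty acid free BSA 30 μM in Tris pH 8 buffer (1 mM MgCl2, 1 mM CaCl2, 3 mM KCl, 140 mM NaCl), 37 °C. Fluorescence (ex 485/em 538) read every 2 min; percent activity vs vehicle after no-ATX subtraction at 1 h; mean ± SD of three wells.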

Assay [11] addresses T1, Autotaxin. In words: Inhibition of human recombinant C-terminal FLAG-tagged autotaxin expressed in baculovirus-infected Sf9 cells assessed as FS-3 hydrolysis at 0.1 uM; values are per cent of control.
Assay [12] deals with T3, Glycerophosphocholine cholinephosphodiesterase ENPP6 (Homo sapiens) (UniProt Q6UWR7).
T3 sequence (whole entry): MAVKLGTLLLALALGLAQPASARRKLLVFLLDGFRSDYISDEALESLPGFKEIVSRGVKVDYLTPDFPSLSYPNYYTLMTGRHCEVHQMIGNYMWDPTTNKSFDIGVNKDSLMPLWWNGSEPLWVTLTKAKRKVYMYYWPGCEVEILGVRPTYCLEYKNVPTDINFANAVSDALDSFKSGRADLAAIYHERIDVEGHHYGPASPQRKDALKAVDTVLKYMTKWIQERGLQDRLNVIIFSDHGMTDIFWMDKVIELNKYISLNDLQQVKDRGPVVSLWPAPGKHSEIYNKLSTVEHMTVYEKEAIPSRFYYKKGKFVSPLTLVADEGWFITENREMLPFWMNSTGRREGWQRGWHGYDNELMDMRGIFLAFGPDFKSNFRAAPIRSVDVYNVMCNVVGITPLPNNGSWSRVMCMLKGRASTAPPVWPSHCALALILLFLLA
In words: Inhibition of human recombinant C-terminal FLAG-tagged NPP6 expressed in baculovirus-infected Sf9 cells assessed as pNPPC hydrolysis at 10 uM relative to control. An outline of the steps: as §1

Assay [13] deals with T1, Autotaxin. In words: Inhibition of human recombinant C-terminal FLAG-tagged autotaxin expressed in baculovirus-infected Sf9 cells assessed as FS-3 hydrolysis at 30 uM; values are per cent of control.
Assay [14] concerns the target T1, Autotaxin. In words: Inhibition of human recombinant C-terminal FLAG-tagged autotaxin expressed in baculovirus-infected Sf9 cells assessed as FS-3 hydrolysis. A digest of the protocol: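 Dose response: final inhibitor 30, 10, 3, 1, 0.3, 0.1, 0.03 μM, plus 0.01 and 0.003 μM for some compounds; purified human ATX 8.3 nM, 1 μM FS-3, 30 μM fatty acid free BSA, Tris pH 8 buffer, 37 °C. Fluorescence ex 485/em 538 every 2 min; percent activity vs vehicle at 1 h after no-ATX background subtraction; mean of three wells.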

For assay [15], the target named is T1, Autotaxin. In words: Noncompetitive inhibition of human recombinant C-terminal FLAG-tagged autotaxin expressed in baculovirus-infected Sf9 cells assessed as FS-3 hydrolysis by Michaelis-Menten method.

As to `COc1cc(-c2ccc(/N=N/c3c(S(=O)(=O)O)cc4cc(S(=O)(=O)O)cc(N)c4c3O)c(OC)c2)ccc1/N=N/c1c(S(=O)(=O)O)cc2cc(S(=O)(=O)O)cc(N)c2c1O`, the residual activity at Autotaxin [1] amounted to 86.2%; on Autotaxin [3], 6%; at Autotaxin [5], 52.9%; on Autotaxin [6], 14.1%; on Autotaxin [7], 26%; at Autotaxin [8], 93.9%. Moreover, the residual activity at Autotaxin [9] worked out at 97.5%; on Autotaxin [11], 72%; at Autotaxin [13], 2.68%. Further, the values for the inhibition (in [2]; on Autotaxin [10]; in [12]) were -1%, 93% and -3%, respectively. For the same compound, the Ki on Autotaxin [4] was determined as 271 nM. Also, the IC50 on Autotaxin [14] stood at 372 nM.

Consider `Nc1c(/N=N/c2ccc(-c3ccc(/N=N/c4cc(S(=O)(=O)O)c5ccccc5c4N)cc3)cc2)cc(S(=O)(=O)O)c2ccccc12` [CONGO RED], for which the residual activity came to 94.6% at Autotaxin [1]; 14.6% on Autotaxin [3]; 77.3% on Autotaxin [5]; 36.7% on Autotaxin [6]; 54.9% on Autotaxin [7]; 99.8% on Autotaxin [8]. In addition, the residual activity at Autotaxin [9] was 99.9%; at Autotaxin [11] it was 91.2%; at Autotaxin [13], 5.29%. The inhibition in [2] was 2%; at Autotaxin [10], 82%; in assay [12] it was -3%. For the same compound, on Autotaxin [15], the Ki was found to be 1890 nM. Also, the IC50 on Autotaxin [14] came to 1310 nM.

Regarding `Cc1cc(-c2ccc(/N=N/c3ccc4c(S(=O)(=O)O)cc(S(=O)(=O)O)c(N)c4c3O)c(C)c2)ccc1/N=N/c1ccc2c(S(=O)(=O)O)cc(S(=O)(=O)O)c(N)c2c1O` [EVANS BLUE], the residual activity at Autotaxin [1] stood at 89.6%; on Autotaxin [3] it was 26.2%; at Autotaxin [5] it was 60.9%; on Autotaxin [6], 35.8%; on Autotaxin [7], 47.9%; at Autotaxin [8] it was 96%. The residual activity was 95.8% at Autotaxin [9], 82.3% on Autotaxin [11] and 13.3% on Autotaxin [13]. In addition, the inhibition was -2% in assay [2], 64% on Autotaxin [10] and -2% in [12]. For the same compound, the Ki at Autotaxin [4] was 824 nM. The IC50 on Autotaxin [14] was found to be 922 nM.

Source of the values: ChEMBL document CHEMBL1156229, “Pharmacophore development and application toward the identification of novel, small-molecule autotaxin inhibitors” (J Med Chem, 2010).
